ChEMBL document CHEMBL5338787, “Discovery of Novel Bruton's Tyrosine Kinase PROTACs with Enhanced Selectivity and Cellular Efficacy” (J Med Chem, 2023)
The source made the active and inactive calls. The rule behind the calls is not given here.

How the values were obtained:
MINO = assay: Induction of apoptosis in human MINO cells measured after 48 hrs by Annexin-V/propidium iodide staining based flow cytometric analysis; assay type: functional, cell-based; conditions: dose 0.15-3000 nM
How it was run: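 Cells plated at 2 × 10^6 per well and treated 48 h at 3,000–0.15 nM (3-fold dilutions) or 1% DMSO. Harvested, washed in cold PBS, stained with Annexin V Alexa Fluor 488/propidium iodide, analysed by flow cytometry for % live, apoptotic and necrotic cells. Mean of two independent experiments.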

[1] = target: T1, Tyrosine-protein kinase BTK (Homo sapiens, UniProt Q06187); assay: Binding affinity to full length BTK (unknown origin) assessed as dissociation constant measured at 37 degree C by TR-FRET assay
[2] = target: T1, Tyrosine-protein kinase BTK; assay: Potency index, ratio of test compound Kd to GDC-0853 Kd for full length BTK (unknown origin)
[3] = target: T2, Protein cereblon/Tyrosine-protein kinase BTK (Homo sapiens, UniProt Q06187+Q96SW2); assay: PROTAC activity at BTK/CRBN protein protein interaction in human JeKo-1 cell assessed as degradation of BTK incubated for 17 hrs measured by Western blot analysis; assay type: cell-based
How it was run: (§1)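 Ramos or JeKo-1 cells (2 × 10^6 per well) were exposed for 17 h to 3000–0.15 nM PROTAC in 3-fold steps. Cells were lysed and analysed by western blot, with BTK normalised to β-actin. DC50 and Dmax come from the dose-response; DC50 is the mean ± SD of two independent experiments.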
Target sequence in this assay (Q06187 whole entry): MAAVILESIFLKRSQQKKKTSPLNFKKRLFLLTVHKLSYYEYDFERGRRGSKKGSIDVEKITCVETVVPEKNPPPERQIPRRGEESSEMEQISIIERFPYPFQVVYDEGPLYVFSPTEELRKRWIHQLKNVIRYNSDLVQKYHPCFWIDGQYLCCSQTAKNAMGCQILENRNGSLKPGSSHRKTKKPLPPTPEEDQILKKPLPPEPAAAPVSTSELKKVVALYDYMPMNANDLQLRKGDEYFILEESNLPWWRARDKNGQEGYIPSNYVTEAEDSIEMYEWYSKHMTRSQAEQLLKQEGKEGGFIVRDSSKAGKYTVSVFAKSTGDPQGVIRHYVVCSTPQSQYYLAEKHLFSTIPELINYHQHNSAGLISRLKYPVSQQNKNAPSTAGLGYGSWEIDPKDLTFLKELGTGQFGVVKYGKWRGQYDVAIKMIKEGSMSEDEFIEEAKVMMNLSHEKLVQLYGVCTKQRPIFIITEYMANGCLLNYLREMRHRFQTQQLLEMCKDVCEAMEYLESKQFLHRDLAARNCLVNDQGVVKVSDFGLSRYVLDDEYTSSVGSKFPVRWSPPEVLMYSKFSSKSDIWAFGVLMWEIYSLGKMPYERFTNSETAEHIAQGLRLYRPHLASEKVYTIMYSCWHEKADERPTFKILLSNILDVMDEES
Target sequence in this assay (Q96SW2 whole entry): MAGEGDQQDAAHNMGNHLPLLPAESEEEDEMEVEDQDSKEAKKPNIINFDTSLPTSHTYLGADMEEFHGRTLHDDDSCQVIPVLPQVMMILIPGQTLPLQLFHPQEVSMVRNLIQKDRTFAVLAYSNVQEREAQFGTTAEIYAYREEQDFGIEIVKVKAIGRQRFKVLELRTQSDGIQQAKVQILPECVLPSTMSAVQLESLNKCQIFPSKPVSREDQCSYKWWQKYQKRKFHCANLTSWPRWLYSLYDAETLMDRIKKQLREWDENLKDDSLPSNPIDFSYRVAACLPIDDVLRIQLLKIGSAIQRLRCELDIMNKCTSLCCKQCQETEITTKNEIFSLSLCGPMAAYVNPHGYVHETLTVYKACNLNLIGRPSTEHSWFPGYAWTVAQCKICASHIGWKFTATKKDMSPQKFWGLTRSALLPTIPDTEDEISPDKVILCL

[4] = target: T2, Protein cereblon/Tyrosine-protein kinase BTK; assay: PROTAC activity at BTK/CRBN protein protein interaction in human Ramos cell assessed as degradation of BTK incubated for 17 hrs measured by Western blot analysis relative to control; assay type: cell-based; how it was run: as §1
Target sequence in this assay (Q06187 2-659 limits assumed): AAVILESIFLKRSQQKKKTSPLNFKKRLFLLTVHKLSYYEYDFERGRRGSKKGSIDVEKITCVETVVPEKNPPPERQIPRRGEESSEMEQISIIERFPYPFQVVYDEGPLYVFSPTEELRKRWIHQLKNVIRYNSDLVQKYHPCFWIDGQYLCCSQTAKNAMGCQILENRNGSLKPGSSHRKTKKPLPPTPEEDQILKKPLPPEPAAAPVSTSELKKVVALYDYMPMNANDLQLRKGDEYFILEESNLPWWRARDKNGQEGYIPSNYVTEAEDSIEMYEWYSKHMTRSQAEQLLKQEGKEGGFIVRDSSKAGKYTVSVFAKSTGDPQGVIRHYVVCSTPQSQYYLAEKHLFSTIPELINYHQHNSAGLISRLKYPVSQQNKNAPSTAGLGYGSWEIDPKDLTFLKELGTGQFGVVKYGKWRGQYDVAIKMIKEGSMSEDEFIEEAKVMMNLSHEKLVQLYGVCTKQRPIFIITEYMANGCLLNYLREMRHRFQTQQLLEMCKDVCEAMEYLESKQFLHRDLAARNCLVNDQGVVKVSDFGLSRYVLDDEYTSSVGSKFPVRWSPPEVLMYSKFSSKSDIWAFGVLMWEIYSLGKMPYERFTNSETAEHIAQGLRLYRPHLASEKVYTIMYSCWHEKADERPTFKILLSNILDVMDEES
Target sequence in this assay (Q96SW2 whole entry partner): as the sequence (Q96SW2 whole entry) above

[5] = target: T2, Protein cereblon/Tyrosine-protein kinase BTK; assay: PROTAC activity at BTK/CRBN protein protein interaction in human JeKo-1 cell assessed as degradation of BTK incubated for 17 hrs measured by Western blot analysis relative to control; assay type: cell-based; how it was run: as §1
Target sequence in this assay (Q06187 2-659 limits assumed): as the sequence (Q06187 2-659 limits assumed) above
Target sequence in this assay (Q96SW2 whole entry partner): as the sequence (Q96SW2 whole entry) above

[6] = target: T2, Protein cereblon/Tyrosine-protein kinase BTK; assay: PROTAC activity at Halo-tagged CRBN/NanoLuc fusion tagged BTK transfected in HEK293 cells assessed as degradation of BTK by measuring ternary complex formation using NanoGlo substrate preincubated with proteasome inhibitor MG-132 for 30 mins followed by compound and substrate addition incubated for 2.5 hrs measured by NANOBRET assay relative to 4-((2-((S)-4-(6-((2'-(7,7-Dimethyl-1-oxo-1,3,4,6,7,8-hexahydro-2H-cyclopenta[4,5]pyrrolo[1,2-a]pyrazin-2-yl)-3'-(hydroxymethyl)-1-methyl-6-oxo-1,6-dihydro-[3,4'-bipyridin]-5-yl)amino)pyridin-3-yl)-3-methylpiperazin-1-yl)-2-oxoethyl)amino)-2-(2,6-dioxopiperidin-3-yl)isoindoline-1,3-dione; assay type: cell-based; parameters: scale not given: the % may be the effect or the level left
Target sequence in this assay (Q06187 2-659 limits assumed): as the sequence (Q06187 2-659 limits assumed) above
Target sequence in this assay (Q96SW2 whole entry partner): as the sequence (Q96SW2 whole entry) above

[7] = target: T2, Protein cereblon/Tyrosine-protein kinase BTK; assay: PROTAC activity at BTK/CRBN protein protein interaction in human Ramos cell assessed as degradation of BTK incubated for 17 hrs measured by Western blot analysis; assay type: cell-based; how it was run: as §1
Target sequence in this assay (Q06187 whole entry): as the sequence (Q06187 whole entry) above
Target sequence in this assay (Q96SW2 whole entry): as the sequence (Q96SW2 whole entry) above

[8] = target: T1, Tyrosine-protein kinase BTK; assay: Inhibition of BTK in HEK293 cells using NanoGlo substrate incubated for 2 hrs by NanoBRET assay; assay type: cell-based
Protein cereblon = Protein cereblon (Homo sapiens, UniProt Q96SW2); assay: Inhibition of CRBN in HEK293 cells using NanoGlo substrate incubated for 2 hrs by NanoBRET assay; assay type: cell-based
[9] = target: Eukaryotic peptide chain release factor GTP-binding subunit ERF3A (Homo sapiens) (UniProt P15170); assay: Degradation of […] in human TMD8 cells by measuring protein level at 111 nM for 6 hrs using label free proteomic analysis; assay type: cell-based
How it was run: (§2)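 TMD8 cells (2 × 10^6) given 111 nM or DMSO for 6 h in duplicate. Lysed in 5% SDS/50 mM TEAB pH 8.5. 200 μg protein reduced (10 mM DTT, 55 °C, 30 min), alkylated (50 mM iodoacetamide), S-Trap processed, then LC-MS/MS. Label-free matched-peptide quantitation against DMSO, human UniProt; Benjamini–Hochberg-corrected p-values.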

TMD8 = assay: Cytotoxicity against human TMD8 cells incubated for 48 hrs by celltitre glo 2.0 assay; assay type: functional, cell-based; conditions: TMD8, 48 h
[10] = target: DNA-binding protein Ikaros (Homo sapiens) (UniProt Q13422); assay: Degradation of IKZF1 in human TMD8 cells by measuring protein level at 111 nM for 6 hrs using label free proteomic analysis; assay type: cell-based; how it was run: as §2
[11] = target: Tyrosine-protein kinase CSK (Homo sapiens) (UniProt P41240); assay: Degradation of CSK in human TMD8 cells by measuring protein level at 111 nM for 6 hrs using label free proteomic analysis; assay type: cell-based; how it was run: as §2
[12] = target: Zinc finger protein Aiolos (Homo sapiens) (UniProt Q9UKT9); assay: Degradation of IKZF3 in human TMD8 cells by measuring protein level at 111 nM for 6 hrs using label free proteomic analysis; assay type: cell-based; how it was run: as §2
[13] = target: Tyrosine-protein kinase FRK (Homo sapiens) (UniProt P42685); assay: Degradation of FRK in human TMD8 cells by measuring protein level at 111 nM for 6 hrs using label free proteomic analysis; assay type: cell-based; how it was run: as §2
[14] = target: T3, Zinc finger protein 280D (Homo sapiens) (UniProt Q6N043); assay: Degradation of […] in human TMD8 cells by measuring protein level at 111 nM for 6 hrs using label free proteomic analysis; assay type: cell-based; how it was run: as §2
T3 sequence (whole entry): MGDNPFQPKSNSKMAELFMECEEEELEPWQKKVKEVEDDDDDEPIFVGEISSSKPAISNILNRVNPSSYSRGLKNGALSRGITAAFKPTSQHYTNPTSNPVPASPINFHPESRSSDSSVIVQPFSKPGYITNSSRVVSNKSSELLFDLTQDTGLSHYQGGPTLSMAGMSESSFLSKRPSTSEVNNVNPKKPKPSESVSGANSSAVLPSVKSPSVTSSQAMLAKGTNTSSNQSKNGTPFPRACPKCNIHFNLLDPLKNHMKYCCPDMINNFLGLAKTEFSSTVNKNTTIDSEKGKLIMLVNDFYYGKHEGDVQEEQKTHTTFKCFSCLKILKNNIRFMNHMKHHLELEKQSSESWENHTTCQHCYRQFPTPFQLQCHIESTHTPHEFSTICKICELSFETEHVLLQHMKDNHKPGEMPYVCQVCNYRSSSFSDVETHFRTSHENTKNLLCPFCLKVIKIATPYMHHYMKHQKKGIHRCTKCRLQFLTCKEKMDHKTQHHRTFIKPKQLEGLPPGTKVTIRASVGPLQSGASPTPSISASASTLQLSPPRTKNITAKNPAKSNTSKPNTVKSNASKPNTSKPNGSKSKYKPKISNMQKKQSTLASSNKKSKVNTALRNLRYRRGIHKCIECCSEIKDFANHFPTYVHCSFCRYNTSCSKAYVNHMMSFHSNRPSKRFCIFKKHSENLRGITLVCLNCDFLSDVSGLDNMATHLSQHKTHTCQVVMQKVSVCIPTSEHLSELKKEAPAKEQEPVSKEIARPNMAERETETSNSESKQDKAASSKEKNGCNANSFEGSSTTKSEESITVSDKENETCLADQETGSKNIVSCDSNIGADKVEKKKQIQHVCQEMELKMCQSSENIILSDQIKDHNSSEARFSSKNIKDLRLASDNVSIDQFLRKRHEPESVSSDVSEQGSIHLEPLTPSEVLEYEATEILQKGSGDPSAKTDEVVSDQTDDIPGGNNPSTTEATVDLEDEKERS

[15] = Cytotoxicity against human MINO cells incubated for 48 hrs by celltitre glo 2.0 assay; assay type: functional, cell-based

T1 sequence (Q06187 whole entry): as the sequence (Q06187 whole entry) above
Sequence of Protein cereblon (Q96SW2 whole entry): as the sequence (Q96SW2 whole entry) above
Sequence of Tyrosine-protein kinase CSK (Homo sapiens) (P41240 2-450 limits assumed): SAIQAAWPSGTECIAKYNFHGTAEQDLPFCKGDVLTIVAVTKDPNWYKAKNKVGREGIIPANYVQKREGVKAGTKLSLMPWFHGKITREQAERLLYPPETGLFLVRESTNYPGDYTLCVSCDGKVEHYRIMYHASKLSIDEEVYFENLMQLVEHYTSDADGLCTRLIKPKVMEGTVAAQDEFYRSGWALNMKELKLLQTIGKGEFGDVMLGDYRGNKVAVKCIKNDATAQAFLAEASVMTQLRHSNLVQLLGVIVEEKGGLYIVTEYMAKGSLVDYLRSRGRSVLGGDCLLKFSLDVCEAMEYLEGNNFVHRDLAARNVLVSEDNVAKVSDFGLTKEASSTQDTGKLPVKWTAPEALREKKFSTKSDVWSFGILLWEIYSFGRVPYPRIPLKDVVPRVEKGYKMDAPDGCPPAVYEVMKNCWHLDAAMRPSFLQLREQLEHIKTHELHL
Sequence of Eukaryotic peptide chain release factor GTP-binding subunit ERF3A (Homo sapiens) (P15170 whole entry): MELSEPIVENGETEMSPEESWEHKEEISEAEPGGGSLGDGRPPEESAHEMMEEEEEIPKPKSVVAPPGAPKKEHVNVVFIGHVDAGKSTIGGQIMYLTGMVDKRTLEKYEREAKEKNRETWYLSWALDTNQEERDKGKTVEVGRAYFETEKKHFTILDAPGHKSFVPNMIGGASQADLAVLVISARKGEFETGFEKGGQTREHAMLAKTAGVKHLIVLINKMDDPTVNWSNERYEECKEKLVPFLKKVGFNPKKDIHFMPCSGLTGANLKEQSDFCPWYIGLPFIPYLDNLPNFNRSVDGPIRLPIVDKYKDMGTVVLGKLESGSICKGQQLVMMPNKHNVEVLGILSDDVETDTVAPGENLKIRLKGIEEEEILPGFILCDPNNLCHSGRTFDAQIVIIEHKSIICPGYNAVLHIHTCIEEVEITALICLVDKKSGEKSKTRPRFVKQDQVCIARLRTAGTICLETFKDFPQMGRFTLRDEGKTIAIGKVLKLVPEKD
Sequence of DNA-binding protein Ikaros (Homo sapiens) (Q13422 whole entry): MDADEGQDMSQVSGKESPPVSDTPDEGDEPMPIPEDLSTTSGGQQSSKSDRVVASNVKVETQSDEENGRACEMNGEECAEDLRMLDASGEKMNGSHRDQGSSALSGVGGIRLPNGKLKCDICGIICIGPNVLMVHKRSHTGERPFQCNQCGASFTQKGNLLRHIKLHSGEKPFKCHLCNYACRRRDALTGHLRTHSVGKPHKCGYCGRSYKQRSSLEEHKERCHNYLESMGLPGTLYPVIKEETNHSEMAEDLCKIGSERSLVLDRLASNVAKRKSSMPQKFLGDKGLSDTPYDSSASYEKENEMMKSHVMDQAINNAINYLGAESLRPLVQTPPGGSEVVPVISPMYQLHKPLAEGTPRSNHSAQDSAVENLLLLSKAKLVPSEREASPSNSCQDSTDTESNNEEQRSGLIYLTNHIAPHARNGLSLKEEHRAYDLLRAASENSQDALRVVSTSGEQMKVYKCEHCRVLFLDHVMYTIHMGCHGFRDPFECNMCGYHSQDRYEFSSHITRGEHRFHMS
Sequence of Tyrosine-protein kinase FRK (Homo sapiens) (P42685 whole entry): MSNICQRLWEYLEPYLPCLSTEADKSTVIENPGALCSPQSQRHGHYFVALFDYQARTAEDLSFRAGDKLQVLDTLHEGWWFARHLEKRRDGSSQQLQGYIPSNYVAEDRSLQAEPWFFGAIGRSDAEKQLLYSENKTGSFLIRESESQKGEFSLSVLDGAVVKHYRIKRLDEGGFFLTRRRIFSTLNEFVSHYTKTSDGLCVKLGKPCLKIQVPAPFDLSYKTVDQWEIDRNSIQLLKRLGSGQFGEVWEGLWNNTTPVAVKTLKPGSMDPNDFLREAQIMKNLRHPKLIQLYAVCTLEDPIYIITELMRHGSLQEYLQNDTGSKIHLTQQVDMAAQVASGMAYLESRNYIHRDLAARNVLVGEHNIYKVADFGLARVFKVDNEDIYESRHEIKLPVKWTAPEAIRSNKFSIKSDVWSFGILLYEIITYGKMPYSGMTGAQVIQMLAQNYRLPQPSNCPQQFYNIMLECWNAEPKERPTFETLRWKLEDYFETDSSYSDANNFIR
Sequence of Zinc finger protein Aiolos (Homo sapiens) (Q9UKT9 whole entry): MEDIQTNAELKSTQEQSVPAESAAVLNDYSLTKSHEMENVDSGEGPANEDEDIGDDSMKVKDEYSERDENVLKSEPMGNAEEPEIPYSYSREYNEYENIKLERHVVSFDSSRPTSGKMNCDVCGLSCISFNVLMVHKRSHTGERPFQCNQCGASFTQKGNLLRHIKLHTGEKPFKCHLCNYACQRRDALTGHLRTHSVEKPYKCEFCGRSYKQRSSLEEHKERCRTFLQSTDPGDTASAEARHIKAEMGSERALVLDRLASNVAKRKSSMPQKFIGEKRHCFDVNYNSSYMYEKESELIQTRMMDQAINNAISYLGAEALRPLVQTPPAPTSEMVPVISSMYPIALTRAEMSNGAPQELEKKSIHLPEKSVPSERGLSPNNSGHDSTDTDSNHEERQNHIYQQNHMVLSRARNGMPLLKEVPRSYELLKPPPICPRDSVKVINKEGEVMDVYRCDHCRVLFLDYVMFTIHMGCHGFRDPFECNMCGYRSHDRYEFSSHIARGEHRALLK

Structure (SMILES) | DC50 [3] [nM] | Emax [4] [%] | Emax [5] [%] | DC50 [7] [nM] | also measured
Nc1cccc2c1C(=O)N(C1CCC(=O)NC1=O)C2=O (configuration not stated) | – | – | – | – | Activity (MINO): Dose-Dependent Effect
C[C@H]1CN(C(=O)c2cccc3c2C(=O)N(C2CCC(=O)NC2=O)C3=O)CCN1c1ccc(Nc2cc(-c3ccnc(N4CCn5c(cc6c5CC(C)(C)C6)C4=O)c3CO)cn(C)c2=O)nc1 (some centres not stated) | > 3000 | 30.1 | 30 | > 3000 | Kd [1]: 0.86 nM; Ratio [2]: 3; Activity [6]: 0%; IC50 [8]: 320 nM; IC50 (Protein cereblon): 7000 nM
Nc1ncnc2c1c(-c1ccc(Oc3ccccc3)cc1)nn2[C@@H]1CCCN(C(=O)c2cn(CCOCCOCCOCCNc3cccc4c3C(=O)N(C3CCC(=O)NC3=O)C4=O)nn2)C1 (some centres not stated) | – | – | – | – | Activity [9]: inactive; IC50 (TMD8): 15 nM; Activity [10]: Active; Activity [11]: Active; Activity [12]: Active; Activity [13]: Active; Activity [14]: Active; IC50 [15]: 10.4 nM
Cn1cc(-c2ccnc(N3CCn4c(cc5c4CC(C)(C)C5)C3=O)c2CO)cc(Nc2ccc(N3CCN(CCCCCCOCCOCC(=O)Nc4cccc5c4C(=O)N(C4CCC(=O)NC4=O)C5=O)CC3)cn2)c1=O (configuration not stated) | 6.8 | 97.2 | 97.7 | 5.3 | –
C[C@H]1CN(C(=O)CCCCCCCCCCCNc2cccc3c2C(=O)N(C2CCC(=O)NC2=O)C3=O)CCN1c1ccc(Nc2cc(-c3ccnc(N4CCn5c(cc6c5CC(C)(C)C6)C4=O)c3CO)cn(C)c2=O)nc1 (some centres not stated) | 348 | 89 | 89.8 | 113 | Kd [1]: 107 nM; Ratio [2]: 300; Activity [6]: 75%; IC50 [8]: 3200 nM; IC50 (Protein cereblon): 5000 nM
C[C@H]1CN(C(=O)CNc2ccc3c(c2)C(=O)N(C2CCC(=O)NC2=O)C3=O)CCN1c1ccc(Nc2cc(-c3ccnc(N4CCn5c(cc6c5CC(C)(C)C6)C4=O)c3CO)cn(C)c2=O)nc1 (some centres not stated) | 0.8 | 97.3 | 97.6 | 0.9 | –

Continued, in another order:

DC50 [3] [nM] | Emax [4] [%] | Emax [5] [%] | DC50 [7] [nM] | Structure (SMILES) | also measured
3.3 | 95 | 97 | 3.2 | C[C@H]1CN(C(=O)CCCCCCNc2cccc3c2C(=O)N(C2CCC(=O)NC2=O)C3=O)CCN1c1ccc(Nc2cc(-c3ccnc(N4CCn5c(cc6c5CC(C)(C)C6)C4=O)c3CO)cn(C)c2=O)nc1 (some centres not stated) | –
1 | 95.7 | 97.4 | 0.9 | C[C@H]1CN(C(=O)CCCNc2cccc3c2C(=O)N(C2CCC(=O)NC2=O)C3=O)CCN1c1ccc(Nc2cc(-c3ccnc(N4CCn5c(cc6c5CC(C)(C)C6)C4=O)c3CO)cn(C)c2=O)nc1 (some centres not stated) | –
4.1 | 96.1 | 95.1 | 1.3 | C[C@H]1CN(C(=O)CCOCCOCCNc2cccc3c2C(=O)N(C2CCC(=O)NC2=O)C3=O)CCN1c1ccc(Nc2cc(-c3ccnc(N4CCn5c(cc6c5CC(C)(C)C6)C4=O)c3CO)cn(C)c2=O)nc1 (some centres not stated) | –
